Measured values published in paper PMC4954844 (European Journal of Drug Metabolism and Pharmacokinetics, 2015).
Where two headings read alike, the source gives them in different places.

Experiments:
[1] = mice, ref Wyska et al. [2007], cited from earlier work
[2] = Human pharmacokinetic study of LSF; format: in vivo; conditions: plasma, iv, 3 mg/kg
[3] = PBPK simulation and clearance scaling of LSF to a 70-kg human subject
[4] = Urinary excretion of unchanged LSF in mice; format: in vivo; conditions: 50 mg/kg i.v., within 4 h, unpublished data
Method in brief: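 Three mice received 50 mg/kg intravenously and were housed in metabolic cages. All urine was collected at 2 and 4 h post-dose with volumes recorded. Unchanged drug was quantified by the chiral HPLC-UV method after validation for murine urine, expressed as percent of dose excreted within 4 h.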

[5] = format: in vivo, male Crl:CD-1 mice
Method in brief: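 Male Crl:CD-1 mice (8–10 weeks, bred in-house) were fasted overnight with water and dosed at 50 mg/kg into the tail vein. 3–4 per time point were exsanguinated up to 60 min. Serum was clotted at room temperature, then spun. Brain, muscle, kidneys, liver, gut and lungs were homogenized 1:4 w/v in 0.1 M PBS. Samples were stored at −80 °C.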

[6] = ref Nicklasson et al. [2002], cited from earlier work
[7] = ref Bursten et al. [1998], cited from earlier work
[8] = system: human liver microsomes (CYP3A4, CYP2A6); conditions: biphasic, cited from earlier work
[9] = system: human liver microsomes (CYP1A2 and a non-cytochrome P450 enzyme); conditions: biphasic, ref Lee and Slattery [1997]; cited from earlier work
[10] = mice, final PBPK model estimate
[11] = CYP2A6, ref Shin and Slattery [1998]
[12] = CYP3A4, ref Shin and Slattery [1998]

clearance [2]: 1280 mL/min | in vivo whole liver intrinsic clearance ([3]; calculated from human liver microsome Vmax/KM data and Eq. 11): 1,545.24 ml/min | plasma hepatic clearance ([3]; calculated from the in vivo intrinsic clearance (Eq. 12)): 477.54 mL/min | mean percentage of LSF dose excreted unchanged with urine [4]: 0.71 ± 0.13% | Kp ([5]; male, Crl:CD-1, mouse, brain/serum, iv, 50 mg/kg): 0.345 | Kp ([5]; male, Crl:CD-1, mouse, gut/serum, iv, 50 mg/kg): 0.892 | clearance ([5]; male, Crl:CD-1, mouse, intravenous, 50 mg/kg): 5.43 mL/min | concentration at 60 min ([5]; male, Crl:CD-1, mouse, iv, 50 mg/kg): < 1000 ng/mL | Kp ([5]; male, Crl:CD-1, mouse, kidneys/serum, iv, 50 mg/kg): 0.777 | Kp ([5]; male, Crl:CD-1, mouse, liver/serum, iv, 50 mg/kg): 0.859 | Kp ([5]; male, Crl:CD-1, mouse, lungs/serum, iv, 50 mg/kg): 0.758 | Kp ([5]; male, Crl:CD-1, mouse, muscle/serum, iv, 50 mg/kg): 0.64 | clearance ([5]; male, Crl:CD-1, mouse, serum, iv, 50 mg/kg): 1.44 mL/min | K M (LSF concentration at 50 % of the maximum rate of metabolism) [5, 10]: 1.777 µg/mL | V max (maximum rate of metabolism) [5, 10]: 9.644 µg/min
Structure (SMILES): C[C@@H](O)CCCCn1c(=O)c2c(ncn2C)n(C)c1=O [LSF, (−)-R-1-(5-hydroxyhexyl)-3,7-dimethylxanthine]
first-order absorption rate constant (ka) ([1]; oral administration): 0.024 min⁻¹ | fraction of the dose absorbed following oral administration (F) ([1]; oral administration): 0.16 | bioavailability ([1]; oral): 16% | fraction unbound (fu) in human plasma ([6]; human plasma): 0.54 | blood to plasma LSF concentration ratio (CB/Cp) ([6]; human): 0.77 | maximum concentration (C max), observed ([7]; human subjects, oral 6 mg/kg): 226 ± 99.10 ng/mL | time to C max, observed ([7]; human subjects, oral 6 mg/kg): 0.53 ± 0.26 h | bioavailability ([7]; humans, oral): 5.9% | K M, lisofylline diol formation, high K M enzyme [8, 11]: 4230 µM | V max, lisofylline diol formation, high K M enzyme [8, 11]: 0.429 nmol/min/mg of protein | K M, lisofylline diol formation, low K M enzyme [8, 12]: 23 µM | V max, lisofylline diol formation, low K M enzyme [8, 12]: 0.0565 nmol/min/mg of protein | K M, formation of pentoxifylline from LSF, second (high K M) enzyme [9]: 158 µM | V max, formation of pentoxifylline from LSF, second (high K M) enzyme [9]: 0.928 nmol/min/mg
